Values after ≈ are worked out from the molar mass of the structure shown. Active and inactive are the calls of the source. The calls are words filed in the database; no cut-off is given here.
Assays:
[1] = test system: Trichophyton interdigitale; assay: Antifungal activity against Trichophyton interdigitale ATCC 9533 CCM 8377 at highest concentration measured after 72 to 120 hrs by alamar blue dye based broth microdilution assay; assay type: functional
Lichtheimia corymbifera = assay: Antifungal activity against Lichtheimia corymbifera CCM 8077 at highest concentration measured after 24 to 48 hrs by alamar blue dye based broth microdilution assay; assay type: functional, organism-based
Staphylococcus aureus [2] = assay: Antibacterial activity against methicillin-resistant Staphylococcus aureus subsp. aureus ATCC 43300 CCM 4750 at highest concentration measured after 24 to 48 hrs by alamar blue dye based broth microdilution assay; assay type: functional, organism-based
Pichia kudriavzevii = assay: Antifungal activity against Candida krusei ATCC 6258 CCM8271 at highest concentration measured after 24 to 48 hrs by alamar blue dye based broth microdilution assay; assay type: functional, organism-based
Pseudomonas aeruginosa = assay: Antibacterial activity against Pseudomonas aeruginosa ATCC 27853 CCM 3955 at highest concentration measured after 24 to 48 hrs by alamar blue dye based broth microdilution assay; assay type: functional, organism-based
Candida albicans = assay: Antifungal activity against Candida albicans ATCC 24433 CCM 8320 at highest concentration measured after 24 to 48 hrs by alamar blue dye based broth microdilution assay; assay type: functional, organism-based
Mycobacterium avium [3] = assay: Antimycobacterial activity against Mycobacterium avium CNCTC My 330/88 after 14 days; assay type: functional; settings: CNCTC My 330/88, 336 h
How it was run: (§1)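 M. avium was tested by microdilution in Šula's semisynthetic medium, with compounds dissolved in DMSO and serially diluted from 1000 down to 1. Inoculum was a 1.0 McFarland suspension diluted 10-5. Plates were incubated at 37 °C and read at 14 and 21 days. […] Isoniazid and rifampicin served as standards.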

Klebsiella pneumoniae = assay: Antibacterial activity against Klebsiella pneumoniae at highest concentration measured after 24 to 48 hrs by alamar blue dye based broth microdilution assay; assay type: functional, organism-based
[4] = test system: Mycobacterium tuberculosis; assay: Antimycobacterial activity against Mycobacterium tuberculosis H37Rv CNCTC My 331/88 after 14 days; assay type: functional; settings: H37Rv CNCTC My 331/88, 336 h
How it was run: (§2)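 M. tuberculosis strains (H37Rv and clinical MDR/XDR isolates) tested by microdilution in Šula's semisynthetic medium. Compounds were dissolved in DMSO and tested at 32 to 0.03 µM in twofold steps. Inoculum was a 1.0 McFarland suspension diluted 10-3. Plates were incubated at 37 °C and read at 14 and 21 days.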

Staphylococcus aureus [5] = assay: Antibacterial activity against Staphylococcus aureus subsp. aureus ATCC 29213 CCM 4223 at highest concentration measured after 24 to 48 hrs by alamar blue dye based broth microdilution assay; assay type: functional, organism-based
Aspergillus fumigatus = assay: Antifungal activity against Aspergillus fumigatus ATCC 204305 at highest concentration measured after 24 to 48 hrs by alamar blue dye based broth microdilution assay; assay type: functional, organism-based
Mycobacterium kansasii [6] = assay: Antimycobacterial activity against Mycobacterium kansasii CNCTC My 235/80 after 7 days; assay type: functional; settings: CNCTC My 235/80, 168 h
How it was run: (§3)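 Microdilution in Šula's semisynthetic medium; compounds in DMSO at 32–0.03 µM. Inoculum from 1.0 McFarland suspension diluted 10-4. […] Isoniazid and rifampicin as reference drugs.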

[7] = test system: Mycobacterium tuberculosis; assay: Antimycobacterial activity against Mycobacterium tuberculosis H37Rv CNCTC My 331/88 after 21 days; assay type: functional; settings: H37Rv CNCTC My 331/88, 504 h; how it was run: as §2
Candida parapsilosis = assay: Antifungal activity against Candida parapsilosis ATCC 22019 CCM 8260 at highest concentration measured after 24 to 48 hrs by alamar blue dye based broth microdilution assay; assay type: functional, organism-based
Serratia marcescens = assay: Antibacterial activity against Serratia marcescens at highest concentration measured after 24 to 48 hrs by alamar blue dye based broth microdilution assay; assay type: functional, organism-based
Mycobacterium avium [8] = assay: Antimycobacterial activity against Mycobacterium avium CNCTC My 330/88 after 21 days; assay type: functional; settings: CNCTC My 330/88, 504 h; how it was run: as §1
Escherichia coli = assay: Antibacterial activity against Escherichia coli ATCC 25922 CCM 3954 at highest concentration measured after 24 to 48 hrs by alamar blue dye based broth microdilution assay; assay type: functional, organism-based
Mycobacterium kansasii [9] = assay: Antimycobacterial activity against Mycobacterium kansasii 6509/96 after 14 days; assay type: functional; settings: 6509/96, 336 h; how it was run: as §3
[10] = test system: Staphylococcus epidermidis; assay: Antibacterial activity against Staphylococcus epidermidis at highest concentration measured after 24 to 48 hrs by alamar blue dye based broth microdilution assay; assay type: functional, organism-based
Mycobacterium kansasii [11] = assay: Antimycobacterial activity against Mycobacterium kansasii 6509/96 after 21 days; assay type: functional; settings: 6509/96, 504 h; how it was run: as §3
Mycobacterium kansasii [12] = assay: Antimycobacterial activity against Mycobacterium kansasii CNCTC My 235/80 after 21 days; assay type: functional; settings: CNCTC My 235/80, 504 h; how it was run: as §3
Mycobacterium kansasii [13] = assay: Antimycobacterial activity against Mycobacterium kansasii CNCTC My 235/80 after 14 days; assay type: functional; settings: CNCTC My 235/80, 336 h; how it was run: as §3
Mycobacterium kansasii [14] = assay: Antimycobacterial activity against Mycobacterium kansasii 6509/96 after 7 days; assay type: functional; settings: 6509/96, 168 h; how it was run: as §3
Enterococcus faecalis = assay: Antibacterial activity against Enterococcus faecalis ATCC 29212 CCM 4224 at highest concentration measured after 24 to 48 hrs by alamar blue dye based broth microdilution assay; assay type: functional, organism-based
Aspergillus flavus = assay: Antifungal activity against Aspergillus flavus CCM 8363 at highest concentration measured after 24 to 48 hrs by alamar blue dye based broth microdilution assay; assay type: functional, organism-based
Candida tropicalis = assay: Antifungal activity against Candida tropicalis ATCC 750 CCM 8264 at highest concentration measured after 24 to 48 hrs by alamar blue dye based broth microdilution assay; assay type: functional, organism-based

Row | Structure (SMILES) | Activity [1] | Activity (Lichtheimia corymbifera) | Activity (Staphylococcus aureus [2]) | Activity (Pichia kudriavzevii) | Activity (Pseudomonas aeruginosa) | Activity (Candida albicans) | MIC99 (Mycobacterium avium [3]) [µM] | Activity (Klebsiella pneumoniae) | MIC99 [4] [µM] | Activity (Staphylococcus aureus [5]) | Activity (Aspergillus fumigatus) | MIC99 (Mycobacterium kansasii [6]) [µM] | MIC99 [7] [µM] | Activity (Candida parapsilosis) | Activity (Serratia marcescens) | MIC99 (Mycobacterium avium [8]) [µM] | Activity (Escherichia coli) | MIC99 (Mycobacterium kansasii [9]) [µM] | Activity [10] | MIC99 (Mycobacterium kansasii [11]) [µM] | further results
1 | COc1ccc(-c2nnc(SCc3cc([N+](=O)[O-])cc(C(F)(F)F)c3)n2Cc2ccccc2)cc1 | inactive | inactive | inactive | inactive | inactive | inactive | 250 (≈ 125 µg/mL) | inactive | 32 (≈ 16 µg/mL) | inactive | inactive | 32 (≈ 16 µg/mL) | > 32 | inactive | inactive | 250 (≈ 125 µg/mL) | inactive | > 32 | inactive | > 32 | MIC99 (Mycobacterium kansasii [12]): > 32 µM; MIC99 (Mycobacterium kansasii [13]): > 32 µM; MIC99 (Mycobacterium kansasii [14]): > 32 µM; Activity (Enterococcus faecalis): inactive; Activity (Aspergillus flavus): inactive; Activity (Candida tropicalis): inactive
2 | O=[N+]([O-])c1cc(CSc2nnc(C3CCCCC3)n2Cc2ccccc2)cc([N+](=O)[O-])c1 | inactive | inactive | inactive | inactive | inactive | inactive | 250 (≈ 113 µg/mL) | inactive | 2 (≈ 0.907 µg/mL) | inactive | inactive | 4 (≈ 1.81 µg/mL) | 4 (≈ 1.81 µg/mL) | inactive | inactive | 250 (≈ 113 µg/mL) | inactive | 4 (≈ 1.81 µg/mL) | inactive | 4 (≈ 1.81 µg/mL) | MIC99 (Mycobacterium kansasii [12]): 4 µM (≈ 1.81 µg/mL); MIC99 (Mycobacterium kansasii [13]): 4 µM (≈ 1.81 µg/mL); MIC99 (Mycobacterium kansasii [14]): 4 µM (≈ 1.81 µg/mL); Activity (Enterococcus faecalis): inactive; Activity (Aspergillus flavus): inactive; Activity (Candida tropicalis): inactive
3 | O=[N+]([O-])c1cc(-c2nnc(SCc3ccccc3)n2Cc2ccc(Cl)cc2Cl)cc([N+](=O)[O-])c1 | inactive | inactive | inactive | inactive | inactive | inactive | 16 (≈ 8.26 µg/mL) | inactive | 2 (≈ 1.03 µg/mL) | inactive | inactive | 2 (≈ 1.03 µg/mL) | 2 (≈ 1.03 µg/mL) | inactive | inactive | 16 (≈ 8.26 µg/mL) | inactive | 4 (≈ 2.07 µg/mL) | inactive | 4 (≈ 2.07 µg/mL) | MIC99 (Mycobacterium kansasii [12]): 4 µM (≈ 2.07 µg/mL); MIC99 (Mycobacterium kansasii [13]): 4 µM (≈ 2.07 µg/mL); MIC99 (Mycobacterium kansasii [14]): 4 µM (≈ 2.07 µg/mL); Activity (Enterococcus faecalis): inactive; Activity (Aspergillus flavus): inactive; Activity (Candida tropicalis): inactive
4 | CCCCCCCCCCCc1nnc(SCc2cc([N+](=O)[O-])cc([N+](=O)[O-])c2)n1Cc1ccccc1 | inactive | inactive | inactive | inactive | inactive | inactive | 250 (≈ 131 µg/mL) | inactive | 4 (≈ 2.1 µg/mL) | inactive | inactive | 2 (≈ 1.05 µg/mL) | 4 (≈ 2.1 µg/mL) | inactive | inactive | 250 (≈ 131 µg/mL) | inactive | 4 (≈ 2.1 µg/mL) | inactive | 8 (≈ 4.21 µg/mL) | MIC99 (Mycobacterium kansasii [12]): 4 µM (≈ 2.1 µg/mL); MIC99 (Mycobacterium kansasii [13]): 4 µM (≈ 2.1 µg/mL); MIC99 (Mycobacterium kansasii [14]): 2 µM (≈ 1.05 µg/mL); Activity (Enterococcus faecalis): inactive; Activity (Aspergillus flavus): inactive; Activity (Candida tropicalis): inactive
